The results in this text go back to ChEMBL document CHEMBL1138080, “Design and synthesis of novel 2-amino-5-hydroxyindole derivatives that inhibit human 5-lipoxygenase” (J Med Chem, 2006).

Where only a bound is given, the exact number is not on record here.

Test [1] addresses T1, Polyunsaturated fatty acid 5-lipoxygenase (Homo sapiens, UniProt P09917).
T1 sequence (P09917 whole entry): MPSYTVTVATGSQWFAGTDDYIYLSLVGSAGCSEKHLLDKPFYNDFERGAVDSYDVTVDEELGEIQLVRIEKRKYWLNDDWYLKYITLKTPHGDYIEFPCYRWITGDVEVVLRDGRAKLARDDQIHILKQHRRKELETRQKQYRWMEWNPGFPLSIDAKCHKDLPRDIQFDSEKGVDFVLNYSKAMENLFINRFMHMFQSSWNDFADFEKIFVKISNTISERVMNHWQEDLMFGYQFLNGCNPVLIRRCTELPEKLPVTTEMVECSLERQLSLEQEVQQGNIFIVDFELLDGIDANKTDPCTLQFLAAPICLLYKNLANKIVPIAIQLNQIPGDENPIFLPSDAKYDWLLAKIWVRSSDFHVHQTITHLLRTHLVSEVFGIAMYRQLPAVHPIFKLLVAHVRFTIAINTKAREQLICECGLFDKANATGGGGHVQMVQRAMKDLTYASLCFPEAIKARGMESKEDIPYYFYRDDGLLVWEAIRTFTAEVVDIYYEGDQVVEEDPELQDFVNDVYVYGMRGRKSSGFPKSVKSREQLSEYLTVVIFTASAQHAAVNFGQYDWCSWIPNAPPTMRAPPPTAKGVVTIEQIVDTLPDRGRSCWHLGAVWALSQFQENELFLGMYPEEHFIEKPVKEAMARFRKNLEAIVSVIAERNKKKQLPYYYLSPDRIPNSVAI
Description: Inhibition of 5-LOX in A-23187-stimulated PNML. An outline of the steps:
(§1)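 Freshly isolated human PMNL (10^7 in 1 mL PBS with 1 mg/mL glucose and 1 mM CaCl2) were preincubated with compound at 37 °C. They were then stimulated with 2.5 µM ionophore A23187 for 10 min at 37 °C and stopped with methanol, with prostaglandin B1 added as standard.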

Test [2] addresses T2, Polyunsaturated fatty acid 5-lipoxygenase (Homo sapiens) (UniProt P09917).
T2 sequence (whole entry): T1 sequence (P09917 whole entry)
Nature of the test: Inhibition of 5-LOX in A-23187-stimulated […] at 10 uM. An outline of the steps:
as §1

The target in test [3] is T2, Polyunsaturated fatty acid 5-lipoxygenase (Homo sapiens). Description: Inhibition of 5-LOX at 10 uM. An outline of the steps:
(§2)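 5-LO was human recombinant, expressed in E. coli JM 109 (pT3-5LO). Lysis, ammonium sulfate precipitation and a 100000g spin gave the S100 supernatant used as enzyme source. The assay contained 1 mM ATP and test compound or DMSO vehicle, and the enzyme was incubated with 20 µM arachidonic acid.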

Test [4] deals with T1, Polyunsaturated fatty acid 5-lipoxygenase. Description: Inhibition of 5-LOX. An outline of the steps: as §2
Test [5] shares this target. Description: Inhibition of 5-LOX in A23187 and arachidonic acid-stimulated […]. An outline of the steps: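 Human PMNL (10^7/mL in PBS with glucose and 1 mM CaCl2) were preincubated with compound at 37 °C. They were then challenged with 2.5 µM A23187 plus 20 µM exogenous arachidonic acid for 10 min at 37 °C. The reaction was stopped with methanol and 5-LO products were quantified against a prostaglandin B1 standard.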

Consider `CCOC(=O)c1c(NC(C)c2ccccc2)[nH]c2ccc(O)cc12` (stereo not given), for which the IC50 in test [1] came out at 1.2 µM; in test [4], 3 µM; in test [5], 4.6 µM. The inhibition in test [2] stood at 94%; in test [3], 72%.

In test [2], `CCOC(=O)c1c(N2CCN(C)CC2)[nH]c2ccc(O)cc12` showed an inhibition of 0%.

In the case of `CCOC(=O)c1c(N2CCN(c3ccccc3)CC2)[nH]c2ccc(O)cc12`, the results for the IC50 in test [1] and in test [4] were > 20 µM and 3.1 µM, respectively. The inhibition in test [2] amounted to 22%; in test [3] it was 79%.

Regarding `COC(=O)c1c(NC(C)c2ccccc2)[nH]c2ccccc12` (stereo not given), the inhibition was determined as 48% in test [2] and 42% in test [3].

With `CCOC(=O)c1c(N2CCN(Cc3ccccc3)CC2)[nH]c2ccc(O)cc12`, the values for the inhibition in test [2] and in test [3] were 15% and 61%, respectively.

Turning to `CCOC(=O)c1c(N2CCN(c3ccccc3)CC2)n(C)c2ccc(OC)cc12`, the inhibition in test [2] worked out at 14%; in test [3], 36%.

For `C=CCN(CC=C)c1[nH]c2ccc(O)cc2c1C(=O)OCC`, the concentration for half-maximal inhibition (IC50) amounted to 7.2 µM in test [1] and 7.1 µM in test [4]. For the same molecule, the inhibition was found to be 71% in test [2] and 65% in test [3].

`Nc1[nH]c2ccc(O)cc2c1C(=O)c1ccccc1` returned an inhibition in test [2] of 0%.

For `CCOC(=O)c1c(N(C)C)[nH]c2ccc(O)cc12`, the inhibition in test [2] worked out at 0%.

As to `CCOC(=O)c1c(Nc2ccc(C)cc2)[nH]c2ccc(O)cc12`, the IC50 stood at 5.2 µM in test [1] and 5 µM in test [4]. The inhibition in test [2] turned out to be 76%; in test [3], 77%.

For the molecule `CC(=O)N(O)C/C=C/c1cccc(Oc2ccccc2)c1`, the inhibition was found to be 93% in test [2] and 86% in test [3].

Take `COC(=O)c1c(NC(C)c2ccccc2)[nH]c2ccc(O)cc12` (racemic): the inhibition in test [2] stood at 77%; in test [3], 94%.

In turn, `CCOC(=O)c1c(N2CCCCC2)[nH]c2ccc(O)cc12` returned an inhibition in test [2] of 0%.

Regarding `CCOC(=O)c1c(Nc2cccnc2)[nH]c2ccc(O)cc12`, the figures for the inhibition in test [2] and in test [3] were 19% and 24%, respectively.

For the molecule `CCOC(=O)c1c(Nc2cccc(Cl)c2)[nH]c2ccc(O)cc12`, the values for the IC50 in test [1] and in test [4] were 2.4 µM and 0.3 µM, respectively.

Turning to `CCOC(=O)c1c(Nc2ccccc2)[nH]c2ccc(O)cc12`, the IC50 was determined as 7.3 µM in test [1] and 2.3 µM in test [4]. For the same molecule, the inhibition in test [2] amounted to 65%; in test [3], 80%.

With `CCOC(=O)c1c(NC(C)c2ccccc2)[nH]c2ccccc12` (stereo not given), the figures for the IC50 in test [1], in test [4] and in test [5] were 9.7 µM, 9.8 µM and 5.9 µM, respectively. Moreover, the results for the inhibition in test [2] and in test [3] were 53% and 51%, respectively.

For `CCOC(=O)c1c(N2CCOCC2)[nH]c2ccc(O)cc12`, in test [2], the inhibition turned out to be 0%.

In test [2], `N#Cc1c(N)[nH]c2ccc(O)cc12` returned an inhibition of 0%.

For the molecule `CCOC(=O)c1c(N2CCCC2)[nH]c2ccc(O)cc12`, in test [2], the inhibition came to 0%.

With `CCOC(=O)c1c(N2CCN(c3ccc(Cl)cc3)CC2)[nH]c2ccc(O)cc12`, the figures for the IC50 in test [1], in test [4] and in test [5] were 5 µM, 2.3 µM and 5.8 µM, respectively. The inhibition in test [2] came out at 84%; in test [3], 69%.

Consider `CCOC(=O)c1c(N2CCN(c3ccc(F)cc3)CC2)[nH]c2ccc(O)cc12`, for which the inhibition stood at 22% in test [2] and 81% in test [3].

As for `CC(=O)c1c(N)[nH]c2ccc(O)cc12`, the inhibition in test [2] amounted to 0%.

On to `CC(Nc1[nH]c2ccc(O)cc2c1C#N)c1ccccc1` (stereo not given), for which the values for the IC50 in test [1], in test [4] and in test [5] were 2.8 µM, 10 µM and 4.1 µM, respectively. Further, the inhibition in test [2] turned out to be 85%; in test [3], 62%.
